{
  "source": "ChEMBL document CHEMBL4414663",
  "about": "“Pyrazole-4-Carboxamide (YW2065): A Therapeutic Candidate for Colorectal Cancer via Dual Activities of Wnt/β-Catenin Signaling Inhibition and AMP-Activated Protein Kinase (AMPK) Activation” (J Med Chem, 2019)",
  "key": {"SW-620 [1]": {"tested_on": "SW-620", "experiment": "Induction of apoptosis in human SW620 cells assessed as late apoptotic cells level at 3 uM incubated for 48 hrs by AAD-7 and FITC-annexin-V staining based flow cytometry (reference value: 7.6%)", "format": "functional"}, "[2]": {"experiment": "Half life in C57BL/6J mouse at 5 mg/kg, iv by UPLC-MS analysis", "format": "ADME, organism-based", "conditions": "in vivo", "how_it_was_run": "(§1)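 Male C57BL/6J mice, 2-3 months, 23-26 g. Single 5 mg/kg dose in 5% Kolliphor in saline, given iv (n=3) or by oral gavage (n=5). Tail-vein blood taken at 0.25, 0.5, 1, 4, 8 and 12 h and spun to plasma. Plasma analysed by LC-MS/MS on a triple quadrupole with a C18 column. Parameters from non-compartmental analysis.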"}, "HT-29": {"tested_on": "HT-29", "experiment": "Induction of apoptosis in human HT-29 cells incubated for 48 hrs by AAD-7 and FITC-annexin-V staining based flow cytometry", "format": "functional, cell-based"}, "[3]": {"experiment": "AUC (0 to infinity) in C57BL/6J mouse at 5 mg/kg, iv by UPLC-MS analysis", "format": "ADME, organism-based", "design": "dose 5 mg/kg, route intravenous, time infinity", "conditions": "in vivo", "how_it_was_run": "as §1"}, "[4]": {"target": "Serine/threonine-protein kinase PAK 3 (Homo sapiens) (UniProt O75914)", "sequence (O75914 whole entry, looked up)": "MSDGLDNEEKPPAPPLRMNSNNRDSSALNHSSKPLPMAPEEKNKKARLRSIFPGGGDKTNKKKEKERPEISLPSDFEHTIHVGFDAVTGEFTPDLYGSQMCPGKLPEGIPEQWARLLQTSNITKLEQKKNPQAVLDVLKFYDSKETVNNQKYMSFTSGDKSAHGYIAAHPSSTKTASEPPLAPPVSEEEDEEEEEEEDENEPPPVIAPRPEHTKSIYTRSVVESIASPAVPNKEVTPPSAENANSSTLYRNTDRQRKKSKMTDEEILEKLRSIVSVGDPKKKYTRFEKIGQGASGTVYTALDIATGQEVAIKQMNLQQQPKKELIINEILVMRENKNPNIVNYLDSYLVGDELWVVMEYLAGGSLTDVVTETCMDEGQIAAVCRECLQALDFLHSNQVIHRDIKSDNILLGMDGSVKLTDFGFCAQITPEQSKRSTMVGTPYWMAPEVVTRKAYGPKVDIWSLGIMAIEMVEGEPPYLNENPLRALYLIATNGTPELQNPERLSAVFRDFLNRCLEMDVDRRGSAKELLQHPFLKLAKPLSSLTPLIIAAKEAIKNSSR", "experiment": "Inhibition of PAK3 (unknown origin) at 1000 nM relative to control", "how_it_was_run": "(§2)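 Single-concentration screen at 1000 nM against a 273-kinase panel, reported as percent inhibition.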"}, "[5]": {"experiment": "AUC (0 to infinity) in C57BL/6J mouse at 5 mg/kg, po by UPLC-MS analysis", "format": "ADME, organism-based", "design": "dose 5 mg/kg, time infinity, route oral", "conditions": "in vivo", "how_it_was_run": "as §1"}, "[6]": {"target": "T1, AMP-activated protein kinase, AMPK (Homo sapiens) (UniProt P54646+O43741+P54619+Q9UGJ0+Q9Y478+Q13131+Q9UGI9)", "experiment": "Activation of AMPK in human SW620 cells assessed as increase in AMPK phosphorylation incubated for 24 hrs by Western blot analysis", "format": "cell-based", "how_it_was_run": "(§3)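 SW620 cells in RPMI 1640 with 10% FBS, treated over a concentration range. Lysed in RIPA with protease inhibitors, 20 µL of 2 mg/mL protein run on 7.5% SDS-PAGE, transferred to nitrocellulose, blocked in 5% BSA. Rabbit primaries (Axin-1, ACC, pACC, AMPK, pAMPK at 1:1,000; β-actin 1:2,000) overnight at 4 °C, HRP secondary 1:8000 for 2 h, ECL.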"}, "[7]": {"experiment": "Toxicity in C57BL/6 mouse assessed as effect on total protein level at 100 mg/kg/day, ip for 21 days", "format": "organism-based", "conditions": "in vivo, 504 h"}, "SW-620 [8]": {"tested_on": "SW-620", "experiment": "Induction of apoptosis in human SW620 cells assessed as late apoptotic cells level at 10 uM incubated for 48 hrs by AAD-7 and FITC-annexin-V staining based flow cytometry (reference value: 7.6%)", "format": "functional"}, "SW-620 [9]": {"tested_on": "SW-620", "experiment": "Antitumor activity against human SW620 cells xenografted in nude mouse assessed as reduction in tumor weight at 50 mg/kg, ip QD for 32 consecutive days", "format": "functional, organism-based", "how_it_was_run": "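Six-week-old nude mice injected subcutaneously with 2×10^6 SW620 cells. Randomised at mean tumor volume 100–200 mm³ (n=6/group). Given 10 or 50 mg/kg ip daily for 32 consecutive days; vehicle 10% DMSO, 10% Kolliphor, 80% saline. Tumor volume measured every other day. Tumors weighed after euthanasia at day 32. t test against vehicle.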"}, "SW480": {"tested_on": "SW480", "experiment": "Growth inhibition of human SW480 cells by Cell-titer-fluor reagent based assay", "format": "functional"}, "Mus musculus [10]": {"tested_on": "Mus musculus", "experiment": "Inhibition of Wnt/beta-Catenin signaling in nude mouse xenografted with human SW620 cells assessed as reduction in MMP7 mRNA expression at 50 mg/kg, ip QD for 32 consecutive days by RT-PCR analysis", "format": "organism-based", "conditions": "in vivo", "how_it_was_run": "(§4)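 Six-week-old nude mice implanted subcutaneously in the right flank with 2×10^6 SW620 cells. Randomized at mean tumor volume 100–200 mm³, n = 6/group. Dosed IP once daily for 32 days at 10 or 50 mg/kg, or vehicle (10% DMSO, 10% Kolliphor, 80% saline). Tumors collected at day 32; Axin-2, MMP-7 and S100A4 expression measured by RT-PCR.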"}, "HEK293": {"tested_on": "HEK293", "experiment": "Induction of Axin-1 protein expression in recombinant human Wnt-3a-induced Wnt-HEK293 cells at 1 uM by Western blot analysis", "format": "functional, cell-based"}, "SW-620 [11]": {"tested_on": "SW-620", "experiment": "Induction of apoptosis in human SW620 cells incubated for 48 hrs by AAD-7 and FITC-annexin-V staining based flow cytometry", "format": "functional, cell-based", "how_it_was_run": "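Cells treated with a range of concentrations or DMSO for 48 h. Stained with FITC annexin V/7-AAD and analysed by flow cytometry.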"}, "Homo sapiens [12]": {"organism": "Homo sapiens", "experiment": "Inhibition of Wnt/beta-Catenin signaling (unknown origin) expressed in recombinant human Wnt-3a-induced Wnt-HEK293 cells assessed as increase in beta-catenin degradation at 1 uM by Western blot analysis", "format": "cell-based"}, "SW-620 [13]": {"tested_on": "SW-620", "experiment": "Growth inhibition of human SW620 cells over-expressing constitutively active beta-catenin S33Y mutant incubated for 72 hrs by Cell-titer-fluor reagent based assay", "format": "functional", "conditions": "SW-620, 72 h", "how_it_was_run": "(§5)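 SW620 cells, parental, overexpressing β-catenin S33Y, or with Axin-1 knocked down by lentiviral shRNA. Treated with compound or vehicle for 72 h.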"}, "Mus musculus [14]": {"tested_on": "Mus musculus", "experiment": "Inhibition of Wnt/beta-Catenin signaling in nude mouse xenografted with human SW620 cells assessed as reduction in S100A4 mRNA expression at 50 mg/kg, ip QD for 32 consecutive days by RT-PCR analysis", "format": "organism-based", "conditions": "in vivo", "how_it_was_run": "as §4"}, "[15]": {"experiment": "Oral bioavailability in C57BL/6J mouse at 5 mg/kg by UPLC-MS analysis", "format": "ADME, organism-based", "conditions": "in vivo", "how_it_was_run": "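Male C57BL/6J mice, 2–3 months old, 23–26 g. Single 5 mg/kg dose in 5% Kolliphor in saline, IV (n = 3) or oral gavage (n = 5). Tail-vein blood taken at 0.25, 0.5, 1, 4, 8 and 12 h and centrifuged to plasma. Analysed by LC-MS/MS (QTRAP 4000, C18 column); parameters from non-compartmental analysis.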"}, "Homo sapiens [16]": {"organism": "Homo sapiens", "experiment": "Inhibition of Wnt/beta-Catenin signaling in human SW620 cells assessed as reduction in MMP7 mRNA expression at 10 uM incubated for 24 hrs by real-time PCR analysis", "format": "cell-based", "how_it_was_run": "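SW620 cells (RPMI 1640, 10% FBS) in 6-well plates, incubated 24 h, then treated with compound at several concentrations, three replicates each, for 24 h. Total RNA isolated with Trizol/phenol-chloroform; 2 µg reverse transcribed; Wnt target gene mRNA quantified by PCR.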"}, "[17]": {"target": "T1, AMP-activated protein kinase, AMPK (Homo sapiens)", "experiment": "Activation of AMPK in human SW620 cells assessed as increase in ACC phosphorylation incubated for 24 hrs by Western blot analysis", "format": "cell-based", "how_it_was_run": "as §3"}, "[18]": {"experiment": "Cmax in C57BL/6J mouse at 5 mg/kg, po by UPLC-MS analysis", "format": "ADME, organism-based", "design": "dose 5 mg/kg, route oral", "conditions": "in vivo", "how_it_was_run": "as §1"}, "SW-620 [19]": {"tested_on": "SW-620", "experiment": "Growth inhibition of human SW620 cells incubated for 72 hrs by Cell-titer-fluor reagent based assay", "format": "functional", "conditions": "SW-620, 72 h", "how_it_was_run": "as §5"}, "SW-620 [20]": {"tested_on": "SW-620", "experiment": "Induction of apoptosis in human SW620 cells assessed as viable cells level at 1 uM incubated for 48 hrs by AAD-7 and FITC-annexin-V staining based flow cytometry (reference value: 73.8%)", "format": "functional"}, "[21]": {"target": "MAP kinase-activated protein kinase 3 (Homo sapiens) (UniProt Q16644)", "sequence (Q16644 whole entry, looked up)": "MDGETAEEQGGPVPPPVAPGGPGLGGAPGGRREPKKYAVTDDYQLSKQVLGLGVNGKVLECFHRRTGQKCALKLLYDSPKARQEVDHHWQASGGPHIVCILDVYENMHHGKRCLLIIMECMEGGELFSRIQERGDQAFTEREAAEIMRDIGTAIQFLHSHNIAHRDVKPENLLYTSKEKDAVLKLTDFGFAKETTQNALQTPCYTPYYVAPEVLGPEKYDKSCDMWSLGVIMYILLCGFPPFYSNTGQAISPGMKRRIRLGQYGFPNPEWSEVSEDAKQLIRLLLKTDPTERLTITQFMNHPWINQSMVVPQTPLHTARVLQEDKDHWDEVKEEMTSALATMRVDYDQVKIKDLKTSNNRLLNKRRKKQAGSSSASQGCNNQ", "experiment": "Inhibition of MAPKAPK3 (unknown origin) at 1000 nM relative to control", "how_it_was_run": "as §2"}, "[22]": {"experiment": "Half life in C57BL/6J mouse at 5 mg/kg, po by UPLC-MS analysis", "format": "ADME, organism-based", "conditions": "in vivo", "how_it_was_run": "as §1"}},
  "note": "Active and inactive are the calls of the source. No cut-off for these calls is given here.",
  "data": [
    {"smiles": "Cc1c(C(=O)Nc2ccc3ccccc3n2)cnn1-c1ccccc1Br", "values": [
      {"measurement": "Activity", "setting": "SW-620 [1]", "value": 19.2, "unit": "%"},
      {"measurement": "half-life", "setting": "[2]", "value": 3.1, "unit": "h"},
      {"measurement": "Activity", "setting": "HT-29", "value": "Dose-dependent effect"},
      {"measurement": "AUC(0-inf)", "setting": "[3]", "value": 57500, "unit": "ng·h/mL"},
      {"measurement": "inhibition", "setting": "[4]", "value": "Active"},
      {"measurement": "AUC(0-inf)", "setting": "[5]", "value": 13200, "unit": "ng·h/mL"},
      {"measurement": "Activity", "setting": "[6]", "value": "Dose-dependent effect"},
      {"measurement": "Activity", "setting": "[7]", "value": "Non-Toxic"},
      {"measurement": "Activity", "setting": "SW-620 [8]", "value": 20, "unit": "%"},
      {"measurement": "Activity", "setting": "SW-620 [9]", "value": "Active"},
      {"measurement": "GI50", "setting": "SW480", "value": 2.4, "unit": "µM"},
      {"measurement": "inhibition (INH)", "setting": "Mus musculus [10]", "value": "Active"},
      {"measurement": "Activity", "setting": "HEK293", "value": "Active"},
      {"measurement": "Activity", "setting": "SW-620 [11]", "value": "Dose-dependent effect"},
      {"measurement": "inhibition", "setting": "Homo sapiens [12]", "value": "Active"},
      {"measurement": "IC50", "setting": "SW-620 [13]", "value": 0.0678, "unit": "µM"},
      {"measurement": "inhibition (INH)", "setting": "Mus musculus [14]", "value": "Active"},
      {"measurement": "bioavailability", "setting": "[15]", "value": 22.9, "unit": "%"},
      {"measurement": "inhibition", "setting": "Homo sapiens [16]", "value": "Active"},
      {"measurement": "Activity", "setting": "[17]", "value": "Dose-dependent effect"},
      {"measurement": "Cmax", "setting": "[18]", "value": 5200, "unit": "ng/mL"},
      {"measurement": "IC50", "setting": "SW-620 [19]", "value": 0.0116, "unit": "µM"},
      {"measurement": "Activity", "setting": "SW-620 [20]", "value": 67.1, "unit": "%"},
      {"measurement": "inhibition", "setting": "[21]", "value": "Active"},
      {"measurement": "half-life", "setting": "[22]", "value": 2.9, "unit": "h"}
    ]}
  ]
}
